According to ChEMBL document CHEMBL1770139, “Synthesis of 'clickable' acylhomoserine lactone quorum sensing probes: unanticipated effects on mammalian cell activation” (Bioorg Med Chem Lett, 2011):
Active and inactive are the calls of the source. The rule behind the calls is not given here.

Experiments:
[1] = system: BMDM; experiment: Induction of PARP cleavage in mouse BMDM cells at 50 uM after 90 mins by Western blot analysis; format: cell-based
In short: (§1)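 Primary bone marrow-derived macrophages exposed to alkynyl AHL analogue at 50 μM for 90 minutes. Cell extracts were probed by Western blot for p38 phosphorylation, eIF2α phosphorylation and PARP cleavage.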

[2] = target: Eukaryotic translation initiation factor 2 subunit 1 (Mus musculus) (UniProt Q6ZWX6); experiment: Induction of phosphorylation of eIF2alpha in mouse BMDM cells at 50 uM after 90 mins by Western blot analysis; format: cell-based; in short: as §1
[3] = target: MAP kinase p38 (Mus musculus) (UniProt P47811+O08911+Q9WUI1+Q9Z1B7); experiment: Induction of phosphorylation of p38 in mouse BMDM cells at 50 uM after 90 mins by Western blot analysis; format: cell-based; in short: as §1
[4] = system: Pseudomonas aeruginosa; experiment: Induction of quorum sensing activity in lasI/rhlI-deleted Pseudomonas aeruginosa PAO-JP2 expressing plasmid pKD201 containing a LasI reporter coupled to the luxCDABE assessed as relative luminescence units normalized with respect to cell viability at 1 uM after 4 hrs by autoinducer activity assay
In short: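 Autoinducer assay in P. aeruginosa luminescence reporter strain PAO-JP2, a PAO1 lasI/rhlI double mutant carrying luxABCDE.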

Eukaryotic translation initiation factor 2 subunit 1 (Mus musculus), sequence (Q6ZWX6 whole entry): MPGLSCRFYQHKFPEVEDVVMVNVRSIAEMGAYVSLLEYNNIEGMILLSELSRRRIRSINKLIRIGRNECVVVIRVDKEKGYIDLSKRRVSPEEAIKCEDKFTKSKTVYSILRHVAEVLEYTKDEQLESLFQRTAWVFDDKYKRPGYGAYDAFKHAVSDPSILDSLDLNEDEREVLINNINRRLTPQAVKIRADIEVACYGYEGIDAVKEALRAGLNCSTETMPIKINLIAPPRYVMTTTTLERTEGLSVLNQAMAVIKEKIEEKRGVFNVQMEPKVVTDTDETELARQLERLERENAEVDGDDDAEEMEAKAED

Row | Activity [2] | Activity [3] | Structure (SMILES) | Activity [1] | Activity [4]
1 | Active | Active | CCCCCCCCCC(=O)CC(=O)N[C@H]1CCOC1=O | Active | Active
2 | inactive | inactive | C#CCCCCC(=O)CC(=O)N[C@H]1CCOC1=O | inactive | inactive
3 | Active | Active | C#CCCCCCCCCC(=O)CC(=O)N[C@H]1CCOC1=O | Active | Active

Second part, the molecule before the results:

Row | Structure (SMILES) | Activity [2] | Activity [3] | Activity [1] | Activity [4]
4 | [N-]=[N+]=NCCCCCCCCCC(=O)CC(=O)N[C@@H]1CCOC1=O | inactive | inactive | inactive | inactive
5 | [N-]=[N+]=NCCCCCCCCCC(=O)CC(=O)N[C@H]1CCOC1=O | Active | Active | Active | inactive
